Screens (PubChem BioAssay)
RGS4 inh – RGS4 inhibitors, primary screen, cell-based, HEK293 M3R inducible RGS4, calcium flux; Regulator of G-protein signaling 4 (Homo sapiens), P49798; Fluo-4 calcium flux; stronger effect = higher value; triggered by carbachol at its EC20; B-score at 10 µM; 310,000 tested, 0.45% active; AID 463165, 2010;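 active means B-score, a plate-corrected calcium signal, over three deviations above library mean, with baseline fluorescence within five deviations of library mean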;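 further: RGS4 expression induced by doxycycline in cells with stable M3 receptor; B-score is computed from the integrated fluorescence ratio over baseline after carbachol; higher B-score means a larger calcium signal and so more RGS4 inhibition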
Target sequence (P49798 whole entry, looked up): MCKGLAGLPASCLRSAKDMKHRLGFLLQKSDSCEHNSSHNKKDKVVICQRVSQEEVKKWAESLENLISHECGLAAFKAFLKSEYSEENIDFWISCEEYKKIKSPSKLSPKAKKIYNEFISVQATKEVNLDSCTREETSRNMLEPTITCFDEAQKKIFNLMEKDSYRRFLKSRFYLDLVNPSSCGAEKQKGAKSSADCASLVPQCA
RGS4 pot – RGS4 potentiators or activators, primary screen, cell-based, HEK293 M3R inducible RGS4, calcium flux | 310,000 tested, 0.92% active | carbachol calcium flux Fluo4; stronger effect = lower value | B-score at 10 µM | AID 463111, 2010;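 active means B-score of the integrated calcium signal more than 4 SD below the library mean, with starting fluorescence not abnormally high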;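 further: negative B-score means reduced calcium response which marks RGS4 activation or potentiation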
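test system = HEK293 cells with stable M3R and inducible RGS4 | schedule = recording 10 s baseline at 1 Hz, 100 s post-agonist | technique = Fluo4-AM (2 µM) calcium-flux fluorescence, kinetic read | measure = Agonist-evoked peak-minus-minimum fluorescence over baseline, integrated ratio, B score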
MrgX1 ag – agonists of human MrgX1 receptor, primary screen, HEK293 cells, Fluo-4 calcium flux. 310,000 tested, 0.44% active. Fluo-4 calcium fluorescence, agonist mode; stronger effect = higher value. AID 588627, 2011. Mas-related G-protein coupled receptor member X1 (Homo sapiens), Q96LB2. B-score at 10 µM;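 active means calcium response B-score plate-corrected fluorescence ratio at least 3 library SD, with starting fluorescence B-score inside 5 SD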
Target sequence (Q96LB2 whole entry, looked up): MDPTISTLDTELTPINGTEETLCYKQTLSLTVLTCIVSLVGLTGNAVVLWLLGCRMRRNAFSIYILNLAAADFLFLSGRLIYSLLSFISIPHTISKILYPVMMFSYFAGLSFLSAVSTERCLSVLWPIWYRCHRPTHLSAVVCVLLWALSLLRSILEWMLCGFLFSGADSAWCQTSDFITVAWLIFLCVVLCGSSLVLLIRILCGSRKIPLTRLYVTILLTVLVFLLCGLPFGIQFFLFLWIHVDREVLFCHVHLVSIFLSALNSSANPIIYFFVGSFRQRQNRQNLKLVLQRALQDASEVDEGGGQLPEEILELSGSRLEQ
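System – MrgX1-expressing HEK293 cells · Incubation – cells plated overnight, dye loaded 0.5 h 37 °C, 0.5 h room temperature · Technique – kinetic Fluo-4 NW fluorescence of intracellular calcium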
MrgX1 antagonist – antagonists of human MrgX1 receptor, primary screen, HEK293 cells, Fluo-4 calcium flux | Mas-related G-protein coupled receptor member X1 (Homo sapiens), Q96LB2 | BAM8-22 antagonism; stronger effect = lower value | B-score at 10 µM | 310,000 tested, 1.3% active | AID 588676, 2011;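 active means calcium-response B-score plate-corrected more than 3 library SD below zero, starting fluorescence within 5 deviations, no agonist response on first addition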;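 further: peak minus trough fluorescence over baseline after final BAM8-22 challenge near maximal dose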
MrgX1 PAM – positive allosteric modulators of MrgX1, primary screen, HEK293 cells, Fluo-4 calcium flux. B-score at 10 µM. 310,000 tested, 0.63% active. Mas-related G-protein coupled receptor member X1 (Homo sapiens), Q96LB2. FDSS; stronger effect = higher value;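 active means plate-corrected calcium response at least 3 library SD above typical, normal starting fluorescence, not activating the receptor alone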;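 further: compound read alongside a low EC10 to EC30 dose of BAM8-22 agonist; peak minus trough fluorescence over baseline measured at the second addition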
MrgX1 antag conf – MrgX1 receptor antagonists, duplicate retest, confirmation, HEK293 cells, Fluo-4 calcium flux | shares compounds with MrgX1 antagonist | BAM8-22 calcium flux; stronger effect = lower value | remaining BAM8-22 calcium response % of control (stronger effect = lower value), % at 10 µM | 2,300 tested, 19% active | AID 602420, 2012;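 active means remaining agonist calcium response no higher than 100% minus 3 SD of agonist-only control wells, with starting fluorescence near control levels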;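 further: agonist BAM8-22 given at a near maximal EC90 to ECmax level; peak minus minimum fluorescence divided by baseline after agonist addition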
HEK293 Ca flux – nonspecific calcium signal in parental HEK293, confirmation, counter-screen for MrgX1 antagonist project, parental HEK293 cells, Fluo-4 calcium flux; shares compounds with MrgX1 antagonist; 4,000 tested, 2% active; Fluo-4 calcium fluorescence, FDSS; fluorescence ratio F(max-min)/F0 at 10 µM;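 active means duplicate-averaged calcium fluorescence ratio at least three times the standard deviation of buffer wells, a nonspecific response in parental cells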
HEK293 Ca counter – calcium response in parental HEK293 cells, primary screen, counter-screen for MrgX1 allosteric activator project, cell-based, Fluo-4 calcium flux, duplicate | 4,000 tested, 0.4% active | shares compounds with MrgX1 antagonist | AID 624114, 2012 | Fluo-4 fluorescence ratio; stronger effect = higher value | fluorescence ratio F(max-min)/F0 at 10 µM;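 active means calcium fluorescence ratio, averaged over duplicates, at least 3 SD of the buffer-well ratio, meaning a nonspecific response in receptor-free cells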;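 further: untransfected parental HEK293 lacking MrgX1 used as counterscreen for MrgX1 allosteric activators; fluorescence change taken during the second addition on a kinetic imager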
HEK293 Ca cntr2 – calcium response in parental HEK293 cells, primary screen, counter-screen for MrgX1 agonist project, cell-based, Fluo-4 calcium flux, duplicate, agonist mode; shares compounds with MrgX1 antagonist; fluorescence ratio F(max-min)/F0 at 10 µM; 4,000 tested, 8.7% active; Fluo-4 calcium fluorescence (FDSS); stronger effect = higher value;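 active means calcium fluorescence ratio at least three times the spread of buffer wells, meaning a non-specific response in parental cells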
Numbers without * were called inactive; i = inactive; . = not tested or not shown. Rows were chosen to be rich in hits. Some 3.5% of all compounds tested hit in one or more screens of this group.

SMILES	RGS4 inh	RGS4 pot	MrgX1 ag	MrgX1 antagonist	MrgX1 PAM	MrgX1 antag conf	HEK293 Ca flux	HEK293 Ca counter	HEK293 Ca cntr2
O=C(c1ccco1)N1CCN(C(=O)c2ccccc2Oc2ccccc2)CC1	i	i	i	-4.6*	i	79%*	i	i	i
CN(C)/C=N/c1nc(-c2ccc3c(c2)OCO3)cs1	i	i	i	-6.4*	i	i	i	i	i
CCCc1cc(=O)oc2cc(OCC(=O)NC3CC(C)(C)NC(C)(C)C3)ccc12	i	i	i	i	i	.	.	.	.
CC1Cc2ccccc2N1C(=O)CSc1nnc(Cn2nnc3ccccc32)n1C (stereo unspecified)	i	i	i	-6.9*	i	i	i	i	i
C=CCOn1c(=O)c(-c2ccc(OC)c(OC)c2)[n+]([O-])c2ccccc21	i	i	i	i	i	.	.	.	.
Cc1ccc(C(=O)c2c[nH]c3c(F)cc(F)cc3c2=O)cc1	i	i	i	-6.8*	i	i	i	i	i
CCc1nc2ccccc2c(C(=O)O)c1C	i	i	i	i	i	.	.	.	.
Cc1ccc(C(=O)N/C(=C/c2cccnc2)C(=O)NCc2ccco2)cc1	i	i	i	i	i	.	.	.	.
Cc1ccc(C(CNS(=O)(=O)c2ccc(Br)cc2)N2CCN(C)CC2)cc1 (stereo unspecified)	i	i	i	i	i	.	.	.	.
Cc1ccsc1/C=N/NS(=O)(=O)c1ccc([N+](=O)[O-])cc1	i	i	i	i	i	.	.	.	.
CCOC(=O)c1c(C)[nH]c(C)c1S(=O)(=O)NCc1ccc(OCC)cc1	i	i	i	i	i	.	.	.	.
COc1cc(NC(=S)N2CCCCC2C)c(OC)cc1Cl (stereo unspecified)	i	i	i	-6.5*	i	i	i	i	i
COc1ccc(CN2CCN(C(=O)c3cccc4ccccc34)CC2)c(OC)c1OC	i	i	i	i	i	.	.	.	.
CCOc1ccc(NC(=O)C2CCCN(S(=O)(=O)c3cccc4nsnc34)C2)cc1 (stereo unspecified)	i	i	i	i	i	.	.	.	.
CCc1cccc(CC)c1NC(=O)COC(=O)c1ccc(F)c(S(=O)(=O)N(CC)CC)c1	i	i	i	i	i	.	.	.	.
CCOC(=O)Cc1csc(NC(=O)c2sc3nc4cc(C)ccc4cc3c2N)n1	i	i	i	-6.4*	i	i	i	i	i
CCCn1nnnc1SCC(=O)NCc1ccc(OC)cc1	i	i	i	-6.8*	i	i	i	i	i
CCCc1ccc(Oc2cc(NN3CCCCC3)c([N+](=O)[O-])cc2[N+](=O)[O-])cc1	i	i	i	i	i	.	.	.	.
CN1CCCC(CN2c3ccccc3Sc3ccccc32)C1 (stereo unspecified)	i	i	i	i	i	.	.	.	.
CC(C)(C)c1cccc(Oc2nn[nH]n2)c1	i	i	i	-6.9*	i	i	i	i	i
CCOc1cc(/C=C2\C(=N)N3N=C(C)SC3=NC2=O)ccc1OCCOc1cccc(OC)c1	i	i	i	i	i	.	.	.	.
NC(=O)c1ccccc1N1CCCCC1	i	i	i	i	i	.	.	.	.
c1ccc(Nc2ccccc2Nc2ccccn2)nc1	i	i	i	-4.7*	i	78%*	i	i	i
CCCOc1ccc(Br)cc1CSC(=N)N	i	i	i	-4.6*	i	i	i	i	i
CCOC(=O)CSC1=C(C#N)C(c2ccccc2Cl)C(C(=O)OC)C(=O)N1 (stereo unspecified)	i	i	i	-4.8*	i	i	i	i	i
SMILES	RGS4 inh	RGS4 pot	MrgX1 ag	MrgX1 antagonist	MrgX1 PAM	MrgX1 antag conf	HEK293 Ca flux	HEK293 Ca counter	HEK293 Ca cntr2
Cc1cccc(-c2nc(CSc3nc4c(c(=O)[nH]3)CCC4)c(C)o2)c1	i	i	i	-8.4*	i	82%*	i	i	i
COc1ccc(-n2c(=S)[nH]c3cc(C(=O)Nc4ccc(C)c(F)c4)ccc3c2=O)c(OC)c1	i	i	i	-5*	i	i	i	i	i
CC(C)(C)OC(=O)Nc1ncnc2c1ncn2C1OC(CO)C2OC(C)(C)OC21 (stereo unspecified)	i	i	i	i	i	.	.	.	.
Cc1ccc(S(=O)(=O)O/N=C2\CCCc3ccccc32)cc1	i	i	i	i	i	.	.	.	.
Cc1cc(SCC(=O)c2ccc3c(c2)OCO3)nc2ccccc12	i	i	i	i	i	.	.	.	.
CC(C)C(=O)Nc1cccc(-c2nc3ncccc3o2)c1	i	i	i	i	i	.	.	.	.
Nc1cc(S(=O)(=O)Nc2cc(Cl)ccc2Cl)ccc1N1CCCC1	i	i	i	i	i	.	.	.	.
Cc1ccc(S(=O)(=O)N2CCC(C(=O)N3CCC(C(=O)NCc4cccnc4)CC3)CC2)cc1	i	i	i	-6.6*	i	85%*	i	i	i
